Key:
Mus musculus [1] = assay: Antihyperglycemic activity in alloxan-induced diabetic BALB/c mouse model assessed as blood glucose level at 10 mg/kg measured immediately by glucometry analysis; assay type: functional
Procedure, shortened: (§1)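 Diabetic BALB/c mice; blood sampled before dosing (0 h) and again at 2, 4, 6 and 8 h to measure blood glucose (mg/dl). Values are means ± SEM from three trials.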

Mus musculus [2] = assay: Antihyperglycemic activity in alloxan-induced diabetic BALB/c mouse model assessed as blood glucose level at 10 mg/kg measured after 2 hrs by glucometry analysis; assay type: functional; procedure, shortened: as §1
Mus musculus [3] = assay: Antihyperglycemic activity in alloxan-induced diabetic BALB/c mouse model assessed as blood glucose level at 10 mg/kg measured after 4 hrs by glucometry analysis; assay type: functional; procedure, shortened: as §1
Mus musculus [4] = assay: Antihyperglycemic activity in alloxan-induced diabetic BALB/c mouse model assessed as blood glucose level at 10 mg/kg measured after 6 hrs by glucometry analysis; assay type: functional; procedure, shortened: as §1
Mus musculus [5] = assay: Antihyperglycemic activity in alloxan-induced diabetic BALB/c mouse model assessed as blood glucose level at 10 mg/kg measured after 8 hrs by glucometry analysis; assay type: functional; procedure, shortened: as §1
Mus musculus [6] = assay: Antihyperglycemic activity in alloxan-induced diabetic BALB/c mouse model assessed as reduction in blood glucose level at 10 mg/kg measured after 8 hrs by glucometry analysis relative to control; assay type: functional
Procedure, shortened: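 Diabetic BALB/c mice; blood glucose measured at 0 h and at 2, 4, 6 and 8 h. Percent inhibition of blood glucose was calculated at 8 h. Three trials.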

[7] = target: T1, Aldo-keto reductase family 1 member B1 (Homo sapiens, UniProt P15121); assay: Selectivity index, ratio of IC50 for ALR1 (unknown origin) to IC50 for ALR2 (unknown origin)
[8] = target: Aldo-keto reductase family 1 member A1 (Homo sapiens, UniProt P14550); assay: Inhibition of ALR1 (unknown origin) using sodium d-glucoronate as substrate preincubated for 10 mins followed by substrate addition by UV-spectrophotometry analysis
Procedure, shortened: (§2)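 Enzyme activity followed by UV spectrophotometry as the decrease in NADPH absorbance at 340 nm. Valproic acid served as positive control for ALR1, sorbinil for ALR2.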

[9] = target: T1, Aldo-keto reductase family 1 member B1; assay: Inhibition of ALR2 (unknown origin) using sodium dl-glyceraldehyde as substrate preincubated for 10 mins followed by substrate addition by UV-spectrophotometry analysis; procedure, shortened: as §2

Chain of Aldo-keto reductase family 1 member A1 (P14550 2-325 limits assumed): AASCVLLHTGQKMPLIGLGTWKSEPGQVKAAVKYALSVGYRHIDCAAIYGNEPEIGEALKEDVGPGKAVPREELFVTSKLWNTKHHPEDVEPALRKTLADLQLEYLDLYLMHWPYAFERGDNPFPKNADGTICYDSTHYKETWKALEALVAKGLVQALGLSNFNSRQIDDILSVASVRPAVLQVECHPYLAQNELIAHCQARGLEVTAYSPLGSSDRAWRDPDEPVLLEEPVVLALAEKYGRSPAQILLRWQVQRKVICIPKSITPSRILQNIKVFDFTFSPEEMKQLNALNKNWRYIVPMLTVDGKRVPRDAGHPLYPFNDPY

Ratio IC50 [7]	IC50 [8]	IC50 [9]	SMILES	Activity (Mus musculus [1])	Activity (Mus musculus [2])	Activity (Mus musculus [3])	Activity (Mus musculus [4])	Activity (Mus musculus [5])	inhibition in vivo at 10 mg/kg (Mus musculus [6])
0.63	6.43 µM	10.2 µM	Cc1ccc(NC(=O)CN2C(=O)NC3(CCCCC3)C2=O)cc1	387 mg/dL	305 mg/dL	268 mg/dL	197 mg/dL	115 mg/dL	70.3%
1.76	10.9 µM	6.21 µM	Cc1ccc(NC(=O)CN2C(=O)NC3(C2=O)c2ccccc2-c2ccccc23)cc1	358 mg/dL	314 mg/dL	283 mg/dL	211 mg/dL	167 mg/dL	53.4%
32.6	30.3 µM	0.93 µM	O=C(CN1C(=O)NC2(C1=O)c1ccccc1-c1ccccc12)Nc1ccc(Br)cc1	452 mg/dL	331 mg/dL	218 mg/dL	173 mg/dL	85 mg/dL	81.1%
–	–	–	CCOc1cc(CC(=O)N[C@@H](CC(C)C)c2ccccc2N2CCCCC2)ccc1C(=O)O [REPAGLINIDE]	392 mg/dL	313 mg/dL	259 mg/dL	160 mg/dL	94 mg/dL	66.1%
96	35.5 µM	0.37 µM	O=C(CN1C(=O)NC2(C1=O)c1ccccc1-c1ccccc12)Nc1ccc(Cl)cc1Cl	398 mg/dL	290 mg/dL	223 mg/dL	168 mg/dL	63 mg/dL	84.3%
9.36	25.8 µM	2.76 µM	COc1ccc(NC(=O)CN2C(=O)NC3(CCCCC3)C2=O)cc1	370 mg/dL	322 mg/dL	299 mg/dL	231 mg/dL	163 mg/dL	56.1%
16.9	32.9 µM	1.95 µM	O=C(CN1C(=O)NC2(CCCCC2)C1=O)Nc1ccc(Cl)cc1Cl	384 mg/dL	319 mg/dL	269 mg/dL	217 mg/dL	121 mg/dL	68.5%
8.45	24.3 µM	2.87 µM	COc1ccc(NC(=O)CN2C(=O)NC3(C2=O)c2ccccc2-c2ccccc23)cc1	320 mg/dL	258 mg/dL	237 mg/dL	279 mg/dL	370 mg/dL	–
18.3	20.7 µM	1.13 µM	O=C(CN1C(=O)NC2(CCCCC2)C1=O)Nc1ccc(Cl)cc1	406 mg/dL	347 mg/dL	242 mg/dL	170 mg/dL	85 mg/dL	79.2%
21.6	22.2 µM	1.03 µM	O=C(CN1C(=O)NC2(C1=O)c1ccccc1-c1ccccc12)Nc1ccc(Cl)cc1	460 mg/dL	350 mg/dL	234 mg/dL	189 mg/dL	90 mg/dL	80.4%
43.4	31.2 µM	0.72 µM	O=C(CN1C(=O)NC2(CCCCC2)C1=O)Nc1ccc(Br)cc1	459 mg/dL	386 mg/dL	276 mg/dL	182 mg/dL	69 mg/dL	85.1%

Reference: ChEMBL document CHEMBL4387757, “Synthesis and molecular modeling of novel non-sulfonylureas as hypoglycemic agents and selective ALR2 inhibitors” (Bioorg Med Chem, 2019)
